# Assay results from ChEMBL document CHEMBL4130626, “α-Arylidene Diacylglycerol-Lactones (DAG-Lactones) as Selective Ras Guanine-Releasing Protein 3 (RasGRP3) Ligands” (J Med Chem, 2018).
# How the values were obtained:
# Format in all cases: cell-based
# [1] = biological target: T1, RAS guanyl-releasing protein 1 (Homo sapiens, UniProt O95267); experiment: Activation of GFP-tagged RasGRP1 (unknown origin) expressed in HEK293 cells after 30 mins by immunoblot method
# T1 sequence (O95267 whole entry): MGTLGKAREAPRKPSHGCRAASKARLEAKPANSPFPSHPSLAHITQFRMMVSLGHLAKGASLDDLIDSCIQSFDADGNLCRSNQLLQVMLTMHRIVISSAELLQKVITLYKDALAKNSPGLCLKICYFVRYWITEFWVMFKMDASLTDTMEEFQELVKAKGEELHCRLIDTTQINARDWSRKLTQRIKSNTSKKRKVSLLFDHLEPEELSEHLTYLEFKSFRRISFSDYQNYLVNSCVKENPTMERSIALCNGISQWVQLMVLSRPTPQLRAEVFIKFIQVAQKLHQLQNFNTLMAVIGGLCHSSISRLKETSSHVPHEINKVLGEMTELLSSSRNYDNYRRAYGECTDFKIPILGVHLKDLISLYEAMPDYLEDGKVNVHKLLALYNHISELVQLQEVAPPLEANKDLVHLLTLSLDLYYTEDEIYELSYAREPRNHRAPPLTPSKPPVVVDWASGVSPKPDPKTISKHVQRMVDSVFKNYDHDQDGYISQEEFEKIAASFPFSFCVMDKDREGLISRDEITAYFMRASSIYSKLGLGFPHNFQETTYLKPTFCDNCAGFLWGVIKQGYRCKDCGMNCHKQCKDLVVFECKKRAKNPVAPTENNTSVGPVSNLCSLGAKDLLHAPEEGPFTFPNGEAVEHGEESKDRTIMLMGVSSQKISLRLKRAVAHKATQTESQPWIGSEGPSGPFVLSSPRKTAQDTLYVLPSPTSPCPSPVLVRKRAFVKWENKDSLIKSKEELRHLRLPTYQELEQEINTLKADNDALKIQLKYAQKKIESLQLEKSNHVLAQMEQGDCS
# Summary of the method: (§1)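 Cells expressing GFP-RasGRP1/3 (HEK293 or LNCaP, 48 h after plating, transfected; expression checked by fluorescence 24-48 h later) or Ramos with endogenous RasGRP3 treated with half-log increasing concentrations (max 10 µM), 1000 nM PMA or DMSO, 37 °C, 30 min, 5% CO2. RasGTP by Raf1 RBD bead pulldown and anti-Pan-Ras immunoblot; pERK by western blot. Band intensities normalized to 1000 nM PMA; EC50 from n = 3.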
# [2] = biological target: T2, Ras guanyl-releasing protein 3 (Homo sapiens, UniProt Q8IV61); experiment: Activation of GFP-tagged RasGRP3 (unknown origin) expressed in HEK293 cells after 30 mins by immunoblot method
# T2 sequence (Q8IV61 whole entry): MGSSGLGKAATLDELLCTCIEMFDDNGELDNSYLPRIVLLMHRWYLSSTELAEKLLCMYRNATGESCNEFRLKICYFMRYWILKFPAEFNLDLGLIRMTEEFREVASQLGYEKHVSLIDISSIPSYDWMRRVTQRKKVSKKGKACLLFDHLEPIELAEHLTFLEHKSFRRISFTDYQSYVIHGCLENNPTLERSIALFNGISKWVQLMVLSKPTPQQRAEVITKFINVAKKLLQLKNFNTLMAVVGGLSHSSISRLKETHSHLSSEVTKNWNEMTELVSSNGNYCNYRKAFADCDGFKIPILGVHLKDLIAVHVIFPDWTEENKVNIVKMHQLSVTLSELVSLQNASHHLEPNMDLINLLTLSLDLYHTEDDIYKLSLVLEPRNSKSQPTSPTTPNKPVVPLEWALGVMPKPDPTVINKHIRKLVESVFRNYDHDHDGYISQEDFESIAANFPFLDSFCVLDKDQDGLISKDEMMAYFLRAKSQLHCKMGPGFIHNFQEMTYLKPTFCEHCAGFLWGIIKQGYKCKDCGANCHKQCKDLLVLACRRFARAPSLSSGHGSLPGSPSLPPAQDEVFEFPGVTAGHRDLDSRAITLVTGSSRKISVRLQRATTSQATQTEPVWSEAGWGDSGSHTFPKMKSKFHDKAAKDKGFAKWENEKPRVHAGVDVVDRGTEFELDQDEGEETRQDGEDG
# Summary of the method: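 HEK293 cells grown in EMEM + 10% FBS, transfected after 48 h with GFP-RasGRP3 (Lipofectamine Plus). Treated 30 min at 37 °C, 5% CO2, with half-log increasing concentrations up to 10 µM, 1000 nM PMA or DMSO. Active Ras pulled down from lysates on Raf1-RBD agarose (60 min, 4 °C), immunoblotted with anti-Pan-Ras. Band intensity normalised to 1000 nM PMA. EC50 is the mean of n = 3.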
# [3] = biological target: T3, Protein kinase C delta type (Homo sapiens, UniProt Q05655); experiment: Activation of PKCdelta (unknown origin) expressed in HEK293 cells harboring GFP-tagged RasGRP1 assessed as phosphorylation at ser299 residues after 30 mins by immunoblot method
# T3 sequence (Q05655 whole entry): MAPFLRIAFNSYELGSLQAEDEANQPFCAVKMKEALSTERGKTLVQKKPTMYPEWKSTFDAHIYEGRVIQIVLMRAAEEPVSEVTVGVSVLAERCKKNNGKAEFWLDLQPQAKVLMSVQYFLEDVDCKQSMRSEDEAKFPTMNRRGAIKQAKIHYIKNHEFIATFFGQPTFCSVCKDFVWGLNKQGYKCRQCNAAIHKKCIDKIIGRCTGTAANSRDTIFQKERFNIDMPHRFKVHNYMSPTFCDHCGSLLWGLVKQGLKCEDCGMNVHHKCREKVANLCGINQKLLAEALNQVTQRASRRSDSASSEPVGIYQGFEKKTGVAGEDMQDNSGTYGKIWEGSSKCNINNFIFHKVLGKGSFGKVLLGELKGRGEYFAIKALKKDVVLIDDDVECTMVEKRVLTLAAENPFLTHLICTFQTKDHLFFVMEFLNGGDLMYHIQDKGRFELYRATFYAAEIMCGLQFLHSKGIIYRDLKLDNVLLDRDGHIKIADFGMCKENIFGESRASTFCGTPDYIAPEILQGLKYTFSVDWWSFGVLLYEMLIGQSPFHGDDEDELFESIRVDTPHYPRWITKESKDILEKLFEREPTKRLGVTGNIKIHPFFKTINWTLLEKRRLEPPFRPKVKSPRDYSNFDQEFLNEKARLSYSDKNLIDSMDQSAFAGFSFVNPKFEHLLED
# Summary of the method: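 PKCδ activation read as phospho-S299 on western blots of lysates (50 µg protein, 10% SDS-PAGE, milk blocking, anti-PKCδS299 overnight). Cells: GFP-RasGRP1/3-transfected HEK293 or LNCaP, or Ramos, treated 30 min at 37 °C with half-log doses (maximum 10 µM), 1000 nM PMA or DMSO. Scanned intensities normalized to 1000 nM PMA; EC50 mean ± SEM, n = 3; values above 10 µM extrapolated.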
# [4] = biological target: T3, Protein kinase C delta type; experiment: Activation of PKCdelta (unknown origin) expressed in HEK293 cells harboring GFP-tagged RasGRP3 assessed as phosphorylation at ser299 residues after 30 mins by immunoblot method
# Summary of the method: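 Cells are GFP-RasGRP3-transfected HEK293, grown in EMEM + 10% FBS. Exposed 30 min at 37 °C, 5% CO2, to half-log concentrations up to 10 µM, 1000 nM PMA or DMSO. Lysed in RIPA with protease and phosphatase inhibitors. 50 µg protein run on 10% SDS-PAGE and blotted for phospho-PKCδ S299; anti-GFP used as loading control. Signal normalised to 1000 nM PMA. EC50 is the mean of n = 3.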
# [5] = biological target: T1, RAS guanyl-releasing protein 1; experiment: Activation of GFP-tagged RasGRP1 (unknown origin) expressed in HEK293 cells assessed as ERK1/2 phosphorylation after 30 mins by immunoblot method; summary of the method: as §1
# [6] = biological target: T2, Ras guanyl-releasing protein 3; experiment: Activation of GFP-tagged RasGRP3 (unknown origin) expressed in HEK293 cells assessed as ERK1/2 phosphorylation after 30 mins by immunoblot method; summary of the method: as §1
# [7] = biological target: T2, Ras guanyl-releasing protein 3; experiment: Activation of GFP-tagged RasGRP3 (unknown origin) expressed in human LNCAP cells assessed as ERK1/2 phosphorylation after 30 mins by immunoblot method; summary of the method: as §1
# [8] = species: Homo sapiens; experiment: Selectivity ratio of EC50 for PKCdelta (unknown origin) expressed in HEK293 cells harboring GFP-tagged RasGRP1 to EC50 for GFP-tagged RasGRP1 (unknown origin) expressed in HEK293 cells
# [9] = species: Homo sapiens; experiment: Selectivity ratio of EC50 for PKCdelta (unknown origin) expressed in human LNCAP cells harboring GFP-tagged RasGRP1 to EC50 for GFP-tagged RasGRP1 (unknown origin) expressed in human LNCAP cells assessed as ERK1/2 phosphorylation
structure (smiles),measurement,setting,value
Cn1cc(/C=C2\CC(CO)(COC(=O)C(C)(C)C)OC2=O)c2ccccc21 (centres undefined),EC50,[1],0.86 µM
same,EC50,[2],1.83 µM
same,EC50,[3],12.6 µM
same,EC50,[4],16.9 µM
same,EC50,[5],4.88 µM
same,EC50,[6],4.66 µM
same,EC50,[7],2.98 µM
same,Ratio EC50,[8],14.7
same,Ratio EC50,[9],2.2
